High-throughput results as filed in PubChem.
Most compounds without a hit are left out; they make up all but 3.8% or so of the library.
Kir21 block = Kir2.1 (mouse) channel inhibition; P35561; HEK293-Kir2.1, FluxOR thallium flux fluorescence; active compounds read low; B-score at 10 µM; 0.85% of 310,000 active;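 active means fluorescence ratio B-score at or below minus 3 SD of library scores, with starting-brightness B-score within 2 SD, cut at about -4.2 in these data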;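 further: channel flux triggered by added potassium and thallium sulfate stimulus; B-score of peak minus minimum fluorescence over baseline after thallium stimulus; more negative B-score means stronger Kir2.1 block with less thallium influx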
KCNQ1 act = human KCNQ1 channel potentiation or activation. CHO-K1 KCNQ1, thallium flux FluxOR fluorescence; active compounds read high. B-score at 10 µM. 0.35% of 310,000 active;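 active means fluorescence ratio B-score, a plate-corrected score, at least three library SD, with initial intensity B-score within 5 SD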
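assay system = KCNQ1-transfected CHO-K1 cells | medium = assay buffer with matched DMSO | probe or stimulus = depolarizing K+/Tl+ stimulus, K2SO4 and Tl2SO4 each 12.5 mM in 5x stock | dosing = single dose | incubation = dye 90 min, compound 20 min, room temperature | detection = kinetic FluxOR fluorescence, 10 s baseline plus 110 s post-stimulus | evaluation = ratio B score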
hERG protect = shields human hERG channel from block by proarrhythmic agents; Q12809; CHO-hERG, FluxOR thallium flux, dofetilide IC70 present; activation (rescue from dofetilide block), less the hit threshold, % at 10 µM; 0.51% of 310,000 active; AID 1511;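 active means activation above the mean of controls blocked by dofetilide plus 5 SD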;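 further: thallium influx through hERG after potassium depolarization seen as dye fluorescence rise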
KCNK9 inh = blocks the human KCNK9 two-pore domain potassium channel. B-score at 10 µM. 1.2% of 310,000 active. Q9NPC2. HEK293 KCNK9, FluxOR thallium flux fluorescence; active compounds read low;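 active means ratio B-score over 3 SD below the library mean, with starting fluorescence within 5 SD of its mean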;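 further: negative B-score means less thallium flux so channel inhibition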
Target sequence (Q9NPC2 whole entry, looked up, the tested form may be a part): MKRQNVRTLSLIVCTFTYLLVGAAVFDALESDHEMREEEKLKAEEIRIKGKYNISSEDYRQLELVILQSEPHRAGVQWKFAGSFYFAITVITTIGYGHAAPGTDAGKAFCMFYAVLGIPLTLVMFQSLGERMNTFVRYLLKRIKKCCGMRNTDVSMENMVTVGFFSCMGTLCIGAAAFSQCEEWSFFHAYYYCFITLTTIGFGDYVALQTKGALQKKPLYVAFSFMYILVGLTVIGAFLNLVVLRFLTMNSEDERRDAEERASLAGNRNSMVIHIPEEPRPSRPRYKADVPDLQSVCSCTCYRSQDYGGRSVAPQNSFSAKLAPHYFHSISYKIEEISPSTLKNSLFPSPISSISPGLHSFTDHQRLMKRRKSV
KCNK3 block = human KCNK3 channel inhibition, primary screen | O14649 | CHO-KCNK3 thallium flux, FluxOR fluorescence; active compounds read low | B-score at 10 µM | 0.84% of 340,000 active | AID 602410;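 active means B-score under library mean minus 4 SD, starting fluorescence ratio at most library mean plus 5 SD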;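 further: more negative B-score means stronger inhibition of thallium flux through KCNK3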
KCNQ1 block = inhibitors of human KCNQ1 potassium channel; 1.3% of 310,000 active; AID 2642; B-score at 10 µM; CHO-K1 KCNQ1, FluxOR thallium flux fluorescence; active compounds read high; P51787;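 active means compounds whose thallium flux B-score, printed positive for inhibition, exceeds three library SD while starting fluorescence stays within three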;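 further: channel opened by potassium depolarization with thallium stimulus after 20 min compound exposure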
* marks the source's active call; other numbers are inactive results.

What do the screens show for `CC(C)CC(C(=O)NC1CCCC1)N(Cc1ccc2c(c1)OCO2)C(=O)c1snc(C(N)=O)c1N` (stereo not given)?
Kir21 block: -0.68; KCNQ1 act: inactive; hERG protect: -11; KCNK9 inh: inactive; KCNK3 block: inactive; KCNQ1 block: 6*

What do the screens show for `c1ccc(Cn2nnc3c(NCC4CCCO4)ncnc32)cc1` (stereo not given)?
Kir21 block: 0.91; KCNQ1 act: inactive; hERG protect: -12; KCNK9 inh: inactive; KCNK3 block: inactive; KCNQ1 block: inactive

Results for Cc1ccc(COCCN2CCN(S(=O)(=O)c3ccc(C)cc3)CCC2=O)cc1 ?
Kir21 block: 0.07; KCNQ1 act: inactive; hERG protect: -5; KCNK9 inh: inactive; KCNK3 block: inactive; KCNQ1 block: inactive

How did O=C(Cc1c[nH]c2ccccc12)NCc1ccc(Cl)cc1Cl do in these assays?
Kir21 block: -4.2*; KCNQ1 act: inactive; hERG protect: -17; KCNK9 inh: inactive; KCNK3 block: inactive; KCNQ1 block: inactive

Results for Oc1ccccc1-c1nc2c3ccccc3c3ccccc3c2[nH]1 ?
Kir21 block: 0.23; KCNQ1 act: inactive; hERG protect: -3; KCNK9 inh: inactive; KCNK3 block: inactive; KCNQ1 block: 6*

What do the screens show for `Cc1cccc(C(=O)N/N=C/c2coc3ccccc3c2=O)c1`?
Kir21 block: -0.27; KCNQ1 act: inactive; hERG protect: -13; KCNK9 inh: inactive; KCNK3 block: inactive; KCNQ1 block: inactive

How did COc1ccccc1N1C(=O)S/C(=C\c2ccc(C)s2)C1=O do in these assays?
Kir21 block: 0.08; KCNQ1 act: inactive; hERG protect: 4.8*; KCNK9 inh: inactive; KCNK3 block: inactive; KCNQ1 block: inactive

Results for N#C/C(=C\c1ccc(C#N)cc1)C(=O)N1CCCC1 ?
Kir21 block: -0.66; KCNQ1 act: inactive; hERG protect: -13; KCNK9 inh: inactive; KCNK3 block: inactive; KCNQ1 block: 6*

How did CC(=O)/C=C/c1ccc2ccccc2n1 do in these assays?
Kir21 block: -4.8*; KCNQ1 act: inactive; hERG protect: -15; KCNK9 inh: inactive; KCNK3 block: inactive; KCNQ1 block: inactive

How did Oc1c(Br)cc(/C=N/n2c(-c3ccccc3)n[nH]c2=S)c(Br)c1O do in these assays?
Kir21 block: 0.34; KCNQ1 act: inactive; hERG protect: -10; KCNK9 inh: inactive; KCNQ1 block: inactive

What do the screens show for `CC(=O)c1ccc(N2CCN(S(=O)(=O)c3csc(C(N)=O)c3)CC2)cc1`?
Kir21 block: -0.03; KCNQ1 act: inactive; hERG protect: -5; KCNK9 inh: inactive; KCNK3 block: inactive; KCNQ1 block: inactive

Results for CC(=O)Nc1ccc(/C=N/N2C(=O)NC(C)(c3ccc(OC(F)F)cc3)C2=O)cc1 (stereo not given) ?
Kir21 block: 0.93; KCNQ1 act: 34*; hERG protect: -10; KCNK9 inh: inactive; KCNK3 block: inactive; KCNQ1 block: inactive

How did C/C(CC(=O)Nc1ccccc1-c1ccccc1)=N\NC(=O)COc1ccc(C)cc1Br do in these assays?
Kir21 block: -0.67; KCNQ1 act: inactive; hERG protect: -13; KCNK9 inh: inactive; KCNK3 block: inactive; KCNQ1 block: 6*

Results for O=C(OC1CCS(=O)(=O)c2sccc21)c1ccccc1 (stereo not given) ?
Kir21 block: -1.7; KCNQ1 act: inactive; hERG protect: -7; KCNK9 inh: inactive; KCNK3 block: inactive; KCNQ1 block: inactive

Results for Cc1[nH]n(-c2ccccc2)c(=O)c1N=Nc1ccc(C(N)=O)cc1 ?
Kir21 block: -0.16; KCNQ1 act: inactive; hERG protect: 10*; KCNK9 inh: inactive; KCNK3 block: inactive; KCNQ1 block: inactive

How did COc1ccccc1C(=O)NCc1n[nH]c(=S)n1Cc1ccccc1 do in these assays?
Kir21 block: -0.12; KCNQ1 act: inactive; hERG protect: -3; KCNK9 inh: inactive; KCNK3 block: inactive; KCNQ1 block: inactive

Results for NC(=O)COC(=O)c1c2c(nc3ccccc13)CCCCC2 ?
Kir21 block: 1.6; KCNQ1 act: inactive; hERG protect: -4; KCNK9 inh: inactive; KCNK3 block: inactive; KCNQ1 block: inactive

Results for O=C(Cc1ccc([N+](=O)[O-])cc1)Oc1ccccc1 ?
KCNK3 block: inactive

What do the screens show for `O=C(CN1CCN(S(=O)(=O)c2ccc(F)c(Cl)c2)CC1)N1CCOCC1`?
KCNK3 block: inactive

How did OCCC1CN(CC2CCCCC2)CCN1C1CCCC1 (stereo not given) do in these assays?
Kir21 block: -0.94; KCNQ1 act: inactive; hERG protect: 0; KCNK9 inh: inactive; KCNK3 block: inactive; KCNQ1 block: inactive

Results for COc1ccc(C=NNc2ccc([N+](=O)[O-])cn2)cc1 ?
KCNK3 block: inactive

How did Cc1ccc2nc(/C(C#N)=C\c3cc(C)n(-c4cccc([N+](=O)[O-])c4)c3C)[nH]c2c1 do in these assays?
Kir21 block: -1.3; KCNQ1 act: inactive; hERG protect: -12; KCNK9 inh: inactive; KCNK3 block: inactive; KCNQ1 block: 8*

Results for S=C(Nc1ccc(Cl)cc1)NC1CCN(Cc2ccccc2)CC1 ?
Kir21 block: -4.7*; KCNQ1 act: inactive; hERG protect: -12; KCNK9 inh: inactive; KCNK3 block: inactive; KCNQ1 block: inactive

What do the screens show for `O=C(Nc1ccc(C(=O)Oc2ccccc2)c(O)c1)c1ccco1`?
Kir21 block: 0.86; KCNQ1 act: inactive; hERG protect: -10; KCNK9 inh: -7.2*; KCNK3 block: inactive; KCNQ1 block: inactive

Results for CC(NC1CCCC1)c1ccccc1 (stereo not given) ?
Kir21 block: -0.27; KCNQ1 act: inactive; hERG protect: -11; KCNK9 inh: inactive; KCNK3 block: inactive; KCNQ1 block: inactive

What do the screens show for `O=C(c1cc(COc2cccc3cnccc23)on1)N1CCC(c2ccccc2Cl)C1` (stereo not given)?
Kir21 block: -0.7; KCNQ1 act: inactive; hERG protect: -9; KCNK9 inh: inactive; KCNK3 block: inactive; KCNQ1 block: inactive

How did COC(=O)C1=CN(Cc2cccs2)C=C(C(=O)OC)C1c1cccc(Cl)c1 do in these assays?
Kir21 block: 0.09; KCNQ1 act: inactive; hERG protect: -12; KCNK9 inh: -7.9*; KCNK3 block: inactive; KCNQ1 block: inactive

How did COc1ccc(C)cc1S(=O)(=O)N1CCCC(C(=O)N2CCN(c3ccccc3F)CC2)C1 (stereo not given) do in these assays?
Kir21 block: -1.8; KCNQ1 act: inactive; hERG protect: -9; KCNK9 inh: inactive; KCNK3 block: inactive; KCNQ1 block: inactive
